We go through two molecules from ChEMBL document CHEMBL3758120, “Synthesis and Mechanism Studies of 1,3-Benzoazolyl Substituted Pyrrolo[2,3-b]pyrazine Derivatives as Nonintercalative Topoisomerase II Catalytic Inhibitors” (J Med Chem, 2016).

In assay [1] the test system is HL-60. In words: Induction of apoptosis in human HL60 cells assessed as late apoptotic cells at 0.5 uM after 24 hrs by annexin V-FITC/propidium iodide staining-based flow cytometric analysis (reference value: 1.64%). The class given is functional. A digest of the protocol:
(§1)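 HL-60 cells at 5.0 × 10^5 cells/ml treated for 12 h (0.5–2 μM) or 24 h (0.25–1 μM), washed twice in cold PBS, resuspended in binding buffer, stained with annexin V-FITC and propidium iodide for 15 min in the dark, analysed by flow cytometry within 1 h; quadrants define live, early and late apoptotic cells. Three repeats.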

Assay [2] concerns HL-60. In words: Induction of apoptosis in human HL60 cells assessed as late apoptotic cells at 0.5 uM after 12 hrs by annexin V-FITC/propidium iodide staining-based flow cytometric analysis (reference value: 0.17 to 0.18%). The class given is functional. The procedure, abridged: as §1
For assay [3], the system named is A549. Description: Antiproliferative activity against human A549 cells after 48 hrs by MTT assay. The class given is functional, cell-based. Conditions: A549, 48 h. The procedure, abridged: (§2)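 Cells seeded at 5000 per well and left overnight, then exposed to increasing concentrations (0-50 μM) for 48 h. […] HL-60/MX2 is a mitoxantrone-selected HL-60 derivative with reduced Topo IIα/β.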

For assay [4], the system named is HeLa. Description: Antiproliferative activity against human HeLa cells after 48 hrs by MTT assay. The class given is functional, cell-based. A digest of the protocol: as §2
Assay [5] deals with Raji. In words: Antiproliferative activity against human Raji cells after 48 hrs by MTT assay. The class given is functional, cell-based. The procedure, abridged: as §2
In assay [6] the test system is HL-60. Description: Induction of apoptosis in human HL60 cells assessed as dead cells at 1 uM after 24 hrs by annexin V-FITC/propidium iodide staining-based flow cytometric analysis (reference value: 0.12%). The class given is functional.
Assay [7] relates to HL-60. Description: Induction of apoptosis in human HL60 cells assessed as late apoptotic cells at 0.25 uM after 24 hrs by annexin V-FITC/propidium iodide staining-based flow cytometric analysis (reference value: 1.64%). The class given is functional. A digest of the protocol:
as §1

For assay [8], the system named is HL-60. In words: Induction of apoptosis in human HL60 cells assessed as viable cells at 0.5 uM after 24 hrs by annexin V-FITC/propidium iodide staining-based flow cytometric analysis (reference value: 97.75%). The class given is functional. Conditions: HL-60, 24 h, read-out: Activity. A digest of the protocol: as §1
Assay [9] can be described thus: Antiproliferative activity against human HL60 cells after 48 hrs by MTT assay. Conditions: HL-60, 48 h. The class given is functional, cell-based. A digest of the protocol:
as §2

Assay [10] deals with HL-60. In words: Induction of apoptosis in human HL60 cells assessed as late apoptotic cells at 1 uM after 24 hrs by annexin V-FITC/propidium iodide staining-based flow cytometric analysis (reference value: 1.64%). The class given is functional. A digest of the protocol:
as §1

Assay [11] can be described thus: Antiproliferative activity against human MDA-MB-201 cells after 48 hrs by MTT assay. The class given is functional, cell-based. A digest of the protocol: as §2
For assay [12], the system named is HL-60. Description: Induction of apoptosis in human HL60 cells assessed as viable cells at 2 uM after 12 hrs by annexin V-FITC/propidium iodide staining-based flow cytometric analysis (reference value: 99.12 to 99.33%). Particulars: HL-60, 12 h, read-out: Activity. The class given is functional. A digest of the protocol:
as §1

In assay [13] the test system is K562. In words: Antiproliferative activity against human K562 cells after 48 hrs by MTT assay. The class given is functional, cell-based. Conditions: K562, 48 h. A digest of the protocol: as §2
Assay [14] deals with HL-60. In words: Induction of apoptosis in human HL60 cells assessed as early apoptotic cells at 1 uM after 24 hrs by annexin V-FITC/propidium iodide staining-based flow cytometric analysis (reference value: 0.5%). The class given is functional. The procedure, abridged:
as §1

Assay [15] concerns HL-60. Description: Induction of apoptosis in human HL60 cells assessed as viable cells at 1 uM after 12 hrs by annexin V-FITC/propidium iodide staining-based flow cytometric analysis (reference value: 99.12 to 99.33%). The class given is functional. Particulars: HL-60, 12 h, read-out: Activity. A digest of the protocol: as §1
For assay [16], the target named is DNA topoisomerase 2-alpha (Homo sapiens, UniProt P11388). Description: Inhibition of purified human topoisomerase 2 catalytic activity using supercoiled pBR322 DNA as substrate assessed as inhibition of etoposide-induced linear DNA formation at 20 uM pre-incubated before etoposide addition by agarose gel electrophoresis. The procedure, abridged: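 Human Topo II (6 units) with 0.1 μg supercoiled pBR322 in 50 mM Tris-HCl pH 8.0, 150 mM NaCl, 10 mM MgCl2, 2 mM ATP, 0.5 mM DTT, 30 μg/ml BSA; compounds at 20 μM, etoposide 100 μM. After 6 min at 37 °C, complexes trapped with SDS then EDTA, proteinase K 30 min at 45 °C, heated 72 °C 2 min, run on 1% agarose; linear DNA scored. Antagonism tested by compound pretreatment before etoposide.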

Assay [17] relates to HL-60. In words: Induction of apoptosis in human HL60 cells assessed as viable cells at 0.25 uM after 24 hrs by annexin V-FITC/propidium iodide staining-based flow cytometric analysis (reference value: 97.75%). Particulars: HL-60, 24 h, read-out: Activity. The class given is functional. The procedure, abridged: as §1
Assay [18] has as its system HL-60. Description: Induction of apoptosis in human HL60 cells assessed as dead cells at 1 uM after 12 hrs by annexin V-FITC/propidium iodide staining-based flow cytometric analysis (reference value: 0.12 to 0.15%). The class given is functional.
Assay [19] relates to HL-60. Description: Resistance index, ratio of IC50 for human HL60/MX2 cells to IC50 for HL60 cells. The class given is functional. A digest of the protocol: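 Resistance index calculated as MTT-derived IC50 (48 h exposure, 0-50 μM, A570 readout) in HL-60/MX2 divided by IC50 in parental HL-60.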
For assay [20], the system named is HL-60. Description: Induction of apoptosis in human HL60 cells assessed as early apoptotic cells at 2 uM after 12 hrs by annexin V-FITC/propidium iodide staining-based flow cytometric analysis (reference value: 0.38 to 0.55%). The class given is functional. A digest of the protocol:
as §1

Assay [21] relates to HL-60. Description: Induction of apoptosis in human HL60 cells assessed as dead cells at 0.5 uM after 24 hrs by annexin V-FITC/propidium iodide staining-based flow cytometric analysis (reference value: 0.12%). The class given is functional.

Calls of active or inactive are those of the source. The rule behind the calls is not given here.

DNA topoisomerase 2-alpha, sequence (P11388 whole entry): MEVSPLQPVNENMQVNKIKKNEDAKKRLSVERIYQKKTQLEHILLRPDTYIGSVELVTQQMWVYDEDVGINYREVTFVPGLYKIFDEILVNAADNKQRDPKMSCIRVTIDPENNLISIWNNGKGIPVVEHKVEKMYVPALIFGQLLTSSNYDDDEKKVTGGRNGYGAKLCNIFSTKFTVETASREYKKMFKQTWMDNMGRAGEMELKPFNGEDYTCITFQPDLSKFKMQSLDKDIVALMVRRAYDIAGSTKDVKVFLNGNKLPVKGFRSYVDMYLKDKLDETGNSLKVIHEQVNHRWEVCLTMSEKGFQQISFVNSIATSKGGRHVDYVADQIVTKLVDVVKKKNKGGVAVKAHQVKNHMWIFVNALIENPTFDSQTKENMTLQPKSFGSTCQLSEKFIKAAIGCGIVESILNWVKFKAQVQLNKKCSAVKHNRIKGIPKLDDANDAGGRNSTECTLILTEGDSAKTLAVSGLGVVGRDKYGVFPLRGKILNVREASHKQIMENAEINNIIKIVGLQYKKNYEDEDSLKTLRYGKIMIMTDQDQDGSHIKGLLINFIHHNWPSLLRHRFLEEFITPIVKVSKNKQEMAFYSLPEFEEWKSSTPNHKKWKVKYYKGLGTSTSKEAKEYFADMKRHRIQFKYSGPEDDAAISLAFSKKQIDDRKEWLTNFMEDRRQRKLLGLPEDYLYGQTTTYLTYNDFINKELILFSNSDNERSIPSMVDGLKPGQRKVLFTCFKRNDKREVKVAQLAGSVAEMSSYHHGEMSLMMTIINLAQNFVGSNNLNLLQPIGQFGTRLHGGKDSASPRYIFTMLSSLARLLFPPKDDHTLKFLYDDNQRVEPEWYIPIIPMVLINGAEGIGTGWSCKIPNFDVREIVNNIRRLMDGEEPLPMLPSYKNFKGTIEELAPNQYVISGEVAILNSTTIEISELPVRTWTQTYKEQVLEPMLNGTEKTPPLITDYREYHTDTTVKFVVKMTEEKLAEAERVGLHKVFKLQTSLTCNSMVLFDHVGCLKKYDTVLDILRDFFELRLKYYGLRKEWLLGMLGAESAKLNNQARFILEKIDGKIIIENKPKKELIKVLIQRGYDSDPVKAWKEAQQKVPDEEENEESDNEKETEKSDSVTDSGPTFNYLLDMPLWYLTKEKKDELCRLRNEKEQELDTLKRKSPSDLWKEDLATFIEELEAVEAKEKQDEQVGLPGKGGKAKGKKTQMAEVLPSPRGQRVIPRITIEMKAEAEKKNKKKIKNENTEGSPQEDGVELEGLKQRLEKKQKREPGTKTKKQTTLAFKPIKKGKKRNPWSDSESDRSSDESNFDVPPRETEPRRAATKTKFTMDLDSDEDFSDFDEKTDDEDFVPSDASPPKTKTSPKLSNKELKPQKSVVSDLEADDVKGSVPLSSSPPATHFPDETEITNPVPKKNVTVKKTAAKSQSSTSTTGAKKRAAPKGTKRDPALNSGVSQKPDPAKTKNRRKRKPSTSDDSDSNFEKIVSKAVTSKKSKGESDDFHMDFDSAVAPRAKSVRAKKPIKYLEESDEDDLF

`CN(C)CCCCn1c(N)c(-c2nc3ccccc3[nH]2)c2nc(C#N)c(C#N)nc21`: the Activity in [1] was determined as 79.38%; in assay [2] it was 0.21%; in [6] it was 8.31%; in assay [7], 0.42%; in assay [10], 90.51%; in assay [14], 0.53%. For the same molecule, the Activity in assay [18] came to 0.11%; in [20], 5.8%; in assay [21] it was 2.28%. In addition, the IC50 in assay [3] turned out to be 8240 nM; in assay [4] it was 11200 nM; in [5], 2560 nM; in [9] it was 430 nM; in assay [11], 530 nM; in assay [13] it was 1430 nM. Besides, the viability at 0.5 µM in [8] was found to be 13.9%. The viability at 2 µM in assay [12] came to 28.1%. Further, in [15], the viability at 1 µM came to 98.7%. In addition, in assay [16], the inhibition result was “Active”. For the same molecule, the viability at 0.25 µM in assay [17] was 99%. In [19], the “Ratio IC50” value is 4.1.

Regarding `CCN(CC)CCCCn1c(N)c(-c2nc3ccccc3[nH]2)c2nc(C#N)c(C#N)nc21`, the Activity in [1] was 17.65%; in assay [2], 0.21%; in assay [6], 12.63%; in assay [7], 0.41%; in [10], 45.05%; in [14], 9.38%. Besides, the Activity in [18] amounted to 0.25%; in assay [20], 6.62%; in assay [21], 0.43%. The IC50 came to 5750 nM in assay [3]; 10100 nM in assay [4]; 2640 nM in [5]; 460 nM in [9]; 640 nM in [11]; 1440 nM in [13]. In addition, in assay [8], the viability at 0.5 µM was 78.7%. The viability at 2 µM in assay [12] was 45.3%. Moreover, in [15], the viability at 1 µM is 97.2%. In addition, the inhibition result in [16] was “Active”. Further, in assay [17], the viability at 0.25 µM stood at 99.2%. Moreover, in assay [19], the “Ratio IC50” value is recorded as 3.3.
